Our source for the Activity, IC50 and CC50 values is ChEMBL document CHEMBL2177084, “Discovery of salermide-related sirtuin inhibitors: binding mode studies and antiproliferative effects in cancer cells including cancer stem cells” (J Med Chem, 2012).

Activity calls are given as the source filed them. No cut-off for these calls is given here.

Experiment [1] concerns U-937. The experiment is described as follows: Induction of apoptosis in human U937 cells at 50 uM after 45 hrs by flow cytometry. The experiment is classed as functional, cell-based. A digest of the protocol:
(§1)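 Apoptosis was taken as the pre-G1 peak after propidium iodide staining in hypotonic citrate/Triton buffer (30 min, dark) and flow cytometry. Triplicate experiments.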
Background: Flow cytometry measures light scatter and fluorescence of single cells or particles in a stream.

The test system of experiment [2] is U-937. The experiment is described as follows: Induction of apoptosis in human U937 cells at 5 uM after 45 hrs by flow cytometry. The experiment is classed as functional, cell-based. A digest of the protocol: as §1
Experiment [3] addresses T1, NAD-dependent protein deacetylase sirtuin-2 (Homo sapiens, UniProt Q8IXJ6).
T1 sequence (Q8IXJ6 whole entry): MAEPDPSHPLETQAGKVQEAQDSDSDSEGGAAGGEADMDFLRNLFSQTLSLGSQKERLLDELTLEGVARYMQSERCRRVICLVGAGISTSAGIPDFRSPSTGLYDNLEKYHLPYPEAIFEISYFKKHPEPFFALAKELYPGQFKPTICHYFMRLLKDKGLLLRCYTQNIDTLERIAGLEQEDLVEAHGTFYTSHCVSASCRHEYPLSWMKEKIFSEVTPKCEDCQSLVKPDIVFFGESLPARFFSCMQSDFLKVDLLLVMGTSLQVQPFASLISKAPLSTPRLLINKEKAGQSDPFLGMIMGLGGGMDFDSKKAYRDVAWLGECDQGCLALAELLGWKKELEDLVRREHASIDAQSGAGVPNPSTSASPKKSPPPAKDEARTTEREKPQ
The experiment is described as follows: Inhibition of human SIRT2 expressed in Escherichia coli using Gln-Pro-Lys-Lys(Ac) as substrate after 1 hr by Fluor de Lys fluorescence based assay. An outline of the steps:
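Recombinant full-length human sirtuin expressed in E. coli was incubated 1 h at 37 °C with p53-derived AMC-conjugated acetyl-peptide (SIRT1: Arg-His-Lys-Lys(Ac); SIRT2: Gln-Pro-Lys-Lys(Ac); […]) and NAD+ ([…]). The reaction was stopped and developed with developer containing 2 mM nicotinamide, and fluorescence read at ex 360/em 460 nm. Compound fluorescence was subtracted using an enzyme-free counter assay. Triplicate.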

A short description of experiment [4]: Cytotoxicity against human 30PT cells after 72 hrs by celltiter-glo luminescent assay. It is filed as functional. An outline of the steps:
(§2)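 Patient-derived CSC spheroids were dissociated, plated at 2000–3000 viable cells, and held 24 h at 37 °C in 5% CO2. They were then treated 72 h with eight 1:3 serial dilutions (0.023–50 μM), with 0.1% DMSO as control, in triplicate. Viability was read by CellTiter-Glo luminescence relative to DMSO, and CC50 was obtained by 4-parameter logistic fit (mean of three experiments).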

Experiment [5] is described as follows: Cytotoxicity against human 30P cells after 72 hrs by celltiter-glo luminescent assay. The experiment is classed as functional. An outline of the steps: as §2
Background: In ATP-based viability assays light output follows the ATP content of the culture.

Experiment [6] can be described thus: Cytotoxicity against human CRC 1.1 cells after 72 hrs by celltiter-glo luminescent assay. It is filed as functional. A digest of the protocol:
as §2

Experiment [7] can be described thus: Cytotoxicity against human CRO cells after 72 hrs by celltiter-glo luminescent assay. The experiment is classed as functional. A digest of the protocol: as §2
The next experiment has as its system MOLT-4. The experiment is described as follows: Antiproliferative activity against human MOLT4 cells at 25 uM after 24 to 72 hrs by MTT assay. The experiment is classed as functional, cell-based. A digest of the protocol: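 Cells exposed to compound for 24, 48 and 72 h; growth inhibition read by MTT and expressed as percentage antiproliferative activity.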
A general note: Tetrazolium dyes change colour on reduction, which living cells bring about.

One may read the IC50 as the concentration at which inhibition is half-maximal. As usually defined, the CC50 is the concentration at which the toxic effect on the cells reaches its halfway point. With `CC(CS(=O)(=O)c1ccccc1/N=C/c1c(O)ccc2ccccc12)c1ccccc1` (stereo not drawn), the outcome with U-937 [1] and with MOLT-4 was Active. Besides, the result in the experiment on U-937 [2] was inactive. Besides, the IC50 in experiment [3] was 24.2 µM. Also, the CC50 in experiment [4] was 15.3 µM; in experiment [5] it was 17.4 µM; in experiment [6], 19.5 µM; in experiment [7], 15.7 µM.
